Rows were chosen to be rich in hits. Some 2.2% of all compounds tested hit in one or more screens of this group.
T cruzi inh = inhibitors of intracellular T. cruzi growth, primary screen, luminescence, NIH3T3 host cells; T. cruzi beta-gal in NIH3T3, 90 h; inhibition, % (test concentration not listed); 300,000 compounds, 1.4% hits; AID 1885, 2009;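 active = mean inhibition across valid replicates above about 55%, limit read from the data; inconclusive = mean below that limit but half or more replicates reach it; inactive = mean below it, under half of replicates reach it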;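 note: signal also drops with host cell toxicity which is not excluded here; 0% = plate median of DMSO wells and 100% = zero luminescence signal; higher percent means less beta-gal luminescence so fewer parasites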
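Material: NIH/3T3 host cells with β-galactosidase reporter T. cruzi; Input: 5,000 host fibroblasts per well; Medium: DMEM, 2% fetal bovine serum; Compound: 50 nL DMSO compound solution per well; Schedule: 3 h host attachment, then at least 90 h co-culture; Detection: luminescent β-galactosidase signal after 60 min lysis.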
PolyA inh = polyadenylation inhibitors in yeast reporter cells, primary screen, luminescence, S. cerevisiae. S. cerevisiae SKY197-pL101 polyadenylation reporter, beta-gal luminescence; efflux-impaired pdr1/pdr3 knockout yeast; score 100 = 6 SD above DMSO. activity score, % at 12 µM. 300,000 compounds, 0.02% hits;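 active = lowest replicate activity score at least 50, where 100 means six control SD above control mean; inconclusive = lowest score under 50 but half or more replicates reach 50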;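 note: yeast exposed to compound for 9 h at 30 °C; higher score means more reporter readthrough which indicates perturbed polyadenylation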
HDAC3 inh = HDAC3 deacetylase inhibitors, primary screen, biochemical, fluorescence, cell-free homogeneous | Histone deacetylase 3 (Homo sapiens), O15379 | recombinant HDAC3, fluorogenic peptide/trypsin coupled | inhibition, % at 8.3 µM | 320,000 compounds, 0.15% hits | AID 2718, 2010; in the data active = inhibition above about 26%, passing the limit was not always enough; inconclusive = no clear call, values can overlap the other calls
Target sequence (O15379 whole entry, looked up): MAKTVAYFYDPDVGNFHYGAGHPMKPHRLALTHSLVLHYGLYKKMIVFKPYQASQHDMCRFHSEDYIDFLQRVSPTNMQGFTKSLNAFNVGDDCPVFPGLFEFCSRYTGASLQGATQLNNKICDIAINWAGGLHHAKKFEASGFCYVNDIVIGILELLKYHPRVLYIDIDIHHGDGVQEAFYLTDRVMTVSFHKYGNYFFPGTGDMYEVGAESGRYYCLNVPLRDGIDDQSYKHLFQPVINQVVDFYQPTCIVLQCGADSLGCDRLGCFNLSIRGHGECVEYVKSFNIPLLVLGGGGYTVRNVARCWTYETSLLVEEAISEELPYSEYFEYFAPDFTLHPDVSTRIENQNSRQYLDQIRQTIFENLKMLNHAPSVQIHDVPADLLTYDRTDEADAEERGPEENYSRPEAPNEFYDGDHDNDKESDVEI
AI-2 QS modul = Vibrio harveyi AI-2 quorum sensing modulators, primary screen, JMH597 strain, luminescence/OD600 ratio; Vibrio harveyi JMH597 AI-2 luminescence/OD600 ratio, 9 h; active compounds read low; strain lacks LuxN and CqsS sensors; 0 = neutral-control median; activity change, % at 7.5 µM; 300,000 compounds, 0.4% hits; in the data active = activity change below about -75%, passing the limit was not always enough; inconclusive = no clear call, values can overlap the other calls;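 note: luminescence divided by OD600 gain over 9 h not by final OD600 alone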
Efflux pump inh = inhibitors of Candida efflux pumps in yeast, primary screen, S. cerevisiae, Nile Red, multiplex | 330,000 compounds, 0.44% hits | AID 485275, 2010 | inhibition, % at 10 µM | S. cerevisiae Candida pump triplex;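 active = plate passing quality check with inhibition over a set limit, or well fluorescence over plate mean plus 4 SD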;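 note: Nile Red retained in pooled yeast measured as flow cytometry median fluorescence; 0% = buffer negative control and 100% = Enniatin B positive control; higher means more Nile Red kept so more efflux inhibition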
JMH597 growth = Vibrio harveyi growth inhibition, confirmation, counter-screen for AI-2 quorum sensing project, JMH597 strain, OD600 absorbance; growth inhibition, % at 7.5 µM; 750 compounds, 1% hits; shares compounds with AI-2 QS modul; 9 h; lacks LuxN and CqsS sensors;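 active = every replicate shows growth inhibition above 50%; inconclusive = at least half, but not all, replicates pass that cutoff; inactive = fewer than half of replicates pass it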
BB721 const-QS lum = luminescence inhibition in constitutive-on V. harveyi, confirmation, counter-screen for LuxS inhibitor project, strain BB721, luminescence readout | shares compounds with AI-2 QS modul | Vibrio harveyi BB721 luminescence, 9 h | inhibition, % at 7.5 µM | 750 compounds, 95% hits | AID 2727, 2010;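 active = inhibition above about 80% in every replicate, not just on average, limit read from the data; inconclusive = at least half of replicates past the limit, but not all; inactive = fewer than half of replicates past the limit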
BB721 growth rt = growth inhibition of V. harveyi BB721, confirmation, cytotoxicity control for AI-2 quorum sensing inhibitors, strain BB721, absorbance OD600; AID 2728, 2010; growth inhibition, % at 7.5 µM; shares compounds with AI-2 QS modul; 750 compounds, 3% hits; Vibrio harveyi BB721 growth, 9 h;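 active = every replicate shows growth inhibition above 50%; inconclusive = at least half but not all replicates above 50% inhibition; inactive = under half of replicates above 50% inhibition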
JMH597 AI-2 mod = Vibrio harveyi AI-2 signaling luminescence modulation – JMH597 strain, confirmation | shares compounds with AI-2 QS modul | Vibrio harveyi JMH597 AI-2 quorum sensing luminescence, 9 h; luxN and CqsS knockout, AI-2 only | inhibition, % at 7.5 µM | 750 compounds, 97% hits | AID 2736, 2010;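 active = every replicate shows more than 75% inhibition of signal versus neutral control wells; inconclusive = half to three quarters of replicates exceed 75% inhibition; inactive = fewer than half of replicates exceed 75% inhibition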
* marks the source's active call; other numbers are inactive results; u = inconclusive; x = not tested or not shown.

SMILES	T cruzi inh	PolyA inh	HDAC3 inh	AI-2 QS modul	Efflux pump inh	JMH597 growth	BB721 const-QS lum	BB721 growth rt	JMH597 AI-2 mod
OCCN1CCN(Cc2cc(Cl)c3cccnc3c2O)CC1	-11.0	-60.7	2.0	-12.8	0.3	x	x	x	x
COc1ccc(Cc2nnc(CCc3ccccc3)s2)cc1	1.4	-21.1	-3.9	u	0.2	-30.7	78.3*	-33.1	86.4*
COc1cccc(NC(=S)NCCC(c2ccccc2)c2ccccc2)c1	19.6	-7.9	9.1	35.3	-0.3	x	x	x	x
Oc1oc(-c2ccccc2)nc1C=Nc1ccccc1	9.6	3.5	10.8	10.6	-0.1	x	x	x	x
Cc1nn(CC(=O)Nc2ccc(S(N)(=O)=O)cc2)c(=O)c2ccccc12	4.7	-4.9	2.6	-83.9*	0.2	-11.4	97.9*	-14.0	98.6*
CC(C)CCNC(=O)CN1C(=O)NC(c2ccccc2)(c2ccccc2)C1=O	-8.3	6.7	-1.3	-91.8*	-0.3	7.1	90.2*	7.8	95.3*
Cc1ccccc1NCCC(=O)Nc1ccc(F)cc1	-7.5	4.5	-3.6	-87.3*	0.1	18.2	95.4*	14.6	96.8*
S=c1[nH]nc(-c2ccccn2)n1/N=C/c1ccc(-c2ccccc2Br)o1	-13.6	15.2	x	31.9	x	x	x	x	x
Cc1nn(-c2ccccc2)c(N)c1Sc1cccc([N+](=O)[O-])c1	38.4	3.7	2.9	25.1	0.1	x	x	x	x
CC(C)(C)c1ccc(C(=O)NCc2ccccc2)cc1	10.1	10.7	3.5	9.7	0.1	x	x	x	x
Cc1nn(CC(=O)Nc2ccc(C(=O)N3CCCC3)cc2)c(=O)c2ccccc12	-10.4	-7.0	-0.3	-82.7*	0.0	-28.9	94.5*	-22.2	95.8*
O=C(Nc1ccc(Nc2ccccc2)cc1)c1ccc(Cl)cc1[N+](=O)[O-]	x	-0.1	15.9	-86.5*	0.0	51.6	u	20.8	90.5*
Clc1ccc(CON/C=N/c2ncnc3sccc23)cc1	3.9	-9.6	8.2	-93.4*	0.0	16.8	97.9*	9.7	98.6*
COc1ccc(CNC(=O)NC2CCCCC2)cc1	-11.5	-16.6	2.2	-87.4*	-0.1	12.3	92.5*	13.2	94.7*
COc1ccc(CCNCc2ccccc2N2CCCC2)cc1	9.2	10.7	-1.7	15.3	-0.1	x	x	x	x
Cc1c(CCOC(=O)c2ccc(Cl)cc2Cl)sc[n+]1CC(=O)c1ccccc1	x	x	0.2	x	0.0	x	x	x	x
CCN(CC)c1ccc2cc(-c3nnc(-c4ccccc4)o3)c(=O)oc2c1	-19.9	9.2	-2.5	26.1	0.3	x	x	x	x
COc1ccc(CNc2ccc3c(c2)ncn3C)cc1OC	2.4	0.7	-1.8	13.2	-0.1	x	x	x	x
COc1cccc(OCc2nc(-c3ccc(Br)o3)no2)c1	16.4	2.6	-9.6	-82.6*	0.0	38.5	95.6*	-1.0	97.2*
OCCC1CN(Cc2ccc3cc(Cl)ccc3n2)CCN1Cc1ccsc1 (configuration not stated)	23.2	3.5	-5.1	28.2	0.1	x	x	x	x
CC12CCC(=O)N1C(C(=O)Nc1ccc(SC(F)F)cc1)CS2 (configuration not stated)	5.9	0.4	-0.4	-94.1*	-0.1	23.7	95.4*	16.6	95.8*
Cn1c(C(=O)NCCc2c[nH]c3ccccc23)cc2sccc21	3.6	-14.2	3.9	u	0.2	-20.0	93.3*	-16.8	93.7*
Cc1ccc(OCCC(=O)Nc2ccc(F)c(Cl)c2)cc1	-10.9	9.1	9.2	-78.1*	0.2	-2.7	68.3	6.5	u

Screening data from PubChem.
